# According to ChEMBL document CHEMBL3872287, “Novel 2-Substituted 7-Azaindole and 7-Azaindazole Analogues as Potential Antiviral Agents for the Treatment of Influenza” (ACS Med Chem Lett, 2017):
# Assays:
# aldehyde oxidase [1] = molecular target: T1, aldehyde oxidase (Homo sapiens, UniProt Q06278); experiment: Drug metabolism in human liver cytosol assessed as aldehyde oxidase-mediated metabolism by measuring amount of parent compound remaining measured over 4 hrs in presence of aldehyde oxidase inhibitor raloxifene by MS/MS analysis; assay type: ADME; conditions: read-out: Stability
# T1 sequence (Q06278 whole entry): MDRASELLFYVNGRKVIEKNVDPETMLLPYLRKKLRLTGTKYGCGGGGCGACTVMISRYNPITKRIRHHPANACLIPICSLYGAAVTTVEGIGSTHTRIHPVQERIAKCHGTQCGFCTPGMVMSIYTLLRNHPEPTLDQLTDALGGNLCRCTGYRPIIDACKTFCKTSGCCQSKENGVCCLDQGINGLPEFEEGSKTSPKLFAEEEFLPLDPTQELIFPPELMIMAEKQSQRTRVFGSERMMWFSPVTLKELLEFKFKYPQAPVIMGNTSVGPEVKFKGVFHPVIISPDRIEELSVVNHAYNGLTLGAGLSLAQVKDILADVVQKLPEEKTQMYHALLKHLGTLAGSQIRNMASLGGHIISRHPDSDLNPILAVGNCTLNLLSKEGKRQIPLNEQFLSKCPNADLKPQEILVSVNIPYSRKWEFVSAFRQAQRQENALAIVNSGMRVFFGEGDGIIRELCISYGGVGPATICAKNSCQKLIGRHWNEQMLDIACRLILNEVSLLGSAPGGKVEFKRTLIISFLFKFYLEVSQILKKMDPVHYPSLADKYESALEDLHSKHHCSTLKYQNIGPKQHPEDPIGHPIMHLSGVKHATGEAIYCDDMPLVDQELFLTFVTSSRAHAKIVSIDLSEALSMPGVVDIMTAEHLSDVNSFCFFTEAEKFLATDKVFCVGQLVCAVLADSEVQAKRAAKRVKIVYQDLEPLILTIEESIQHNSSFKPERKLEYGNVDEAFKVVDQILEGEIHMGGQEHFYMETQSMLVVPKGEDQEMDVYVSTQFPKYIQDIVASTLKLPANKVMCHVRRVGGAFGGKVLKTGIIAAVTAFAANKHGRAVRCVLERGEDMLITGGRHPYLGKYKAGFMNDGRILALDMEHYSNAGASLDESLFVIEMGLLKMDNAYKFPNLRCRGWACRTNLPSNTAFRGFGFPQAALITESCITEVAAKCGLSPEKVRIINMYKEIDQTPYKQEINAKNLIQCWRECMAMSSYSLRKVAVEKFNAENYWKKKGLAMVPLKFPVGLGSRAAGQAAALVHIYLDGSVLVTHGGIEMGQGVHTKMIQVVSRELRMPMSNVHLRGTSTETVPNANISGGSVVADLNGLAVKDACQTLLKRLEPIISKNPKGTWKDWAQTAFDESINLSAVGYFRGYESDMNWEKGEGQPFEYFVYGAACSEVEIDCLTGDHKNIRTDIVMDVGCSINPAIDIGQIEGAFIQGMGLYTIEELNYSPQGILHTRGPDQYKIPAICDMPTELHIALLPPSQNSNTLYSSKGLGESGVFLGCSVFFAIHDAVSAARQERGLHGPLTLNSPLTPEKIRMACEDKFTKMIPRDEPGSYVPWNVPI
# Summary of the method: (§1)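 Test compounds were incubated in triplicate at 1 µM in human liver cytosol (1 mg/mL protein) at 37 °C for 4 hours, with or without the aldehyde oxidase inhibitor raloxifene.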
# aldehyde oxidase [2] = molecular target: T1, aldehyde oxidase; experiment: Drug metabolism in human liver cytosol assessed as aldehyde oxidase-mediated metabolism by measuring amount of parent compound remaining measured over 4 hrs in absence of aldehyde oxidase inhibitor raloxifene by MS/MS analysis; assay type: ADME; conditions: read-out: Stability; summary of the method: as §1
# [3] = Antiviral activity against Influenza A virus (A/Puerto Rico/8/34(H1N1)) infected in MDCK cells assessed as decrease in negative strand HA RNA levels after 20 hrs by bDNA hybridization method; assay type: functional, Influenza A virus (A/Puerto Rico/8/1934(H1N1))
# Summary of the method: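 Viral RNA in infected cells quantified by branched DNA assay. EC90 is the test-compound concentration giving viral RNA levels equal to 10% of control wells.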
# [4] = Half life in rat at 1 mg/kg, iv; assay type: ADME, organism-based; conditions: in vivo
# [5] = AUC in mouse at 30 mg/kg, po; assay type: ADME, organism-based; conditions: in vivo
# [6] = Volume of distribution in steady state in rat at 1 mg/kg, iv; assay type: ADME, organism-based; conditions: in vivo, read-out: Vdss
# [7] = Cmax in rat at 3 mg/kg, po; assay type: ADME, organism-based; design: dose 3 mg/kg, route oral; conditions: in vivo
# [8] = AUC (0 to infinity) in rat at 3 mg/kg, po; assay type: ADME, organism-based; design: dose 3 mg/kg, time infinity, route oral; conditions: in vivo
# [9] = Oral bioavailability in rat at 3 mg/kg; assay type: ADME, organism-based; conditions: in vivo
# [10] = Cmax in mouse at 30 mg/kg, po; assay type: ADME, organism-based; design: dose 30 mg/kg, route oral; conditions: in vivo
# [11] = Clearance in rat at 1 mg/kg, iv; assay type: ADME, organism-based; conditions: in vivo
SMILES,remaining at 4 h (aldehyde oxidase [1]) [%],remaining at 4 h (aldehyde oxidase [2]) [%],"EC90 ([3]; Influenza A virus, MDCK, 20 h) [nM]",further results
O=C(N[C@@H]1CCC[C@H](Nc2nc(-c3c[nH]c4ncc(F)cc34)ncc2F)C1)N1CCOCC1,103,7,,
O=C(N[C@@H]1CCC[C@H](Nc2nc(-c3c(CO)[nH]c4ncc(F)cc34)ncc2F)C1)N1CC[C@@H](F)C1,114,105,10,
Cn1cnc(C(=O)N[C@@H]2CCC[C@H](Nc3nc(-c4n[nH]c5ncc(F)cc45)ncc3F)C2)c1,103,40,15,
O=C(N[C@@H]1CCC[C@H](Nc2nc(-c3c[nH]c4ncc(F)cc34)ncc2F)C1)N1CCCC1,99,4,1,half-life [4]: 3.2 h; AUC [5]: 336000 ng·h/mL; Vd [6]: 0.3 L/kg; Cmax [7]: 2600 ng/mL; AUC(0-inf) [8]: 30300 ng·h/mL; bioavailability [9]: 82%; Cmax [10]: 61100 ng/mL; clearance [11]: 1.2 mL/min/kg
O=C(O)[C@H]1C2CCC(CC2)[C@@H]1Nc1nc(-c2n[nH]c3ncc(F)cc23)ncc1F,,,3,
O=C(N[C@@H]1CCC[C@H](Nc2nc(-c3c(C4CC4)[nH]c4ncc(F)cc34)ncc2F)C1)N1CCCC1,,,> 3300,
O=C(N[C@@H]1CCC[C@H](Nc2nc(-c3n[nH]c4ncc(F)cc34)ncc2F)C1)N1CCCC1,101,1,2,half-life [4]: 1.5 h; AUC [5]: 44500 ng·h/mL; Vd [6]: 0.4 L/kg; Cmax [7]: 200 ng/mL; AUC(0-inf) [8]: 1200 ng·h/mL; bioavailability [9]: 15.3%; Cmax [10]: 32100 ng/mL; clearance [11]: 7.7 mL/min/kg
O=C(O)c1[nH]c2ncc(F)cc2c1-c1ncc(F)c(N[C@H]2CCC[C@@H](NC(=O)N3CCCC3)C2)n1,,,2200,
Cc1[nH]c2ncc(F)cc2c1-c1ncc(F)c(N[C@H]2CCC[C@@H](NC(=O)N3CCCC3)C2)n1,103,103,280,
O=C(N[C@@H]1CCC[C@H](Nc2nc(-c3c(/C=N/O)[nH]c4ncc(F)cc34)ncc2F)C1)N1CCCC1,,,91,
O=C(N[C@@H]1CCC[C@H](Nc2nc(-c3n[nH]c4ncc(F)cc34)ncc2F)C1)N1CCOCC1,,,14,
O=C(N[C@@H]1CCC[C@H](Nc2nc(-c3n[nH]c4ncc(F)cc34)ncc2F)C1)c1ccsc1,107,0,1,
O=C(N[C@@H]1CCC[C@H](Nc2nc(-c3n[nH]c4ncc(F)cc34)ncc2F)C1)N1CC[C@@H](F)C1,98,0.6,1,
O=C(N[C@@H]1CCC[C@H](Nc2nc(-c3c(CO)[nH]c4ncc(F)cc34)ncc2F)C1)N1CCCC1,96,100,28,half-life [4]: 2.3 h; AUC [5]: 101000 ng·h/mL; Vd [6]: 0.6 L/kg; Cmax [7]: 2800 ng/mL; AUC(0-inf) [8]: 9700 ng·h/mL; bioavailability [9]: 100%; Cmax [10]: 37700 ng/mL; clearance [11]: 6.2 mL/min/kg
CC(O)c1[nH]c2ncc(F)cc2c1-c1ncc(F)c(N[C@H]2CCC[C@@H](NC(=O)N3CCCC3)C2)n1 (stereo in doubt; 21a),,,,EC90 [3]: 27 nM
CC(O)c1[nH]c2ncc(F)cc2c1-c1ncc(F)c(N[C@H]2CCC[C@@H](NC(=O)N3CCCC3)C2)n1 (stereo in doubt; 21b),99,99,,EC90 [3]: 460 nM
